This is a sample that favours compounds with a hit; in the whole collection about 3.1% have one here.
GSIS activator: GLuc luminescence reporter in INS-1E cells, primary screen for activators of glucose-dependent secretion of insulin | activation, % at 16.6 µM | AID 743287 | INS-1E GLuc reporter insulin secretion, 2-3 h | hit rate 0.61% among 370,000;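 active means lowest replicate activation of at least 40%, so every replicate reaches that level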
rRNA inh HTS: inhibitors of bacterial rRNA selective over humanized ribosomes; E. coli WT GFP vs humanized-ribosome RFP mutants, fluorescence, 24 h; hits give low values; DMSO median 0, no signal -100; GFP signal change (wild-type ribosome), % (test concentration not listed); hit rate 1.6% among 350,000;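 active means significant combined selectivity score with lowered wild-type GFP, culture density cut under 30%, mutant RFP and density less affected; inactive means any of these conditions unmet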
Env fusion inh: inhibitors of HIV Env-mediated cell fusion | HeLa-JRFL Env/CEM21 cell fusion, luciferase | hit rate 1.1% among 360,000 | AID 651610 | inhibition, % at 12.3 µM;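 active means mean replicate inhibition score of at least 50 and every replicate individually at or above 50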
Cneo AK release: causes C. neoformans cell lysis | hit rate 0.2% among 360,000 | adenylate kinase release luminescence, 4 h; normalised: neutral wells 0, clomiphene wells 100 | AID 651654 | lysis activity, % at 15 µM;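 active means mean lysis activity across replicates of at least 80%, whatever share of replicates individually reach that level; inactive means mean lysis activity below 80%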
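Material – Cryptococcus neoformans yeast cells · Quantity – 5 × 10^6 yeast cells/mL · Buffer or medium – YPD medium · Compound – single dose · Timing – 4 h static compound exposure, 37 °C, read 1 h post-reagent · Signal – adenylate kinase release luminescence · Read-out basis – lysis from increased AK signal · Benchmarks – Clomiphene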
F508del corr: CFTR F508del correction in bronchial cells | CFBE cells, YFP halide quenching; stimulated with forskolin plus potentiator P3; % fluorescence drop versus neutral controls | activity (quench increase), % at 7.58 µM | hit rate 0.36% among 350,000;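 active means mean added fluorescence quench of at least 8% versus neutral control, with both replicates also reaching 8%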;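 further: cells transiently co-express mutant CFTR-F508del with the halide-sensitive YFP; corrector assay measuring rescue of mutant channel to the surface after 24 h compound exposure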
miR-122 sensor: inhibitors of miR-122 in Huh7 cells; Huh7 miR-122 Renilla luciferase sensor, 48 h; neutral wells = 0, positive control = 100; activation (reporter increase), % at 12.5 µM; hit rate 0.3% among 340,000;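 active means mean replicate activation score at least 90 and every replicate individually at or above 90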;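 further: higher luciferase means less miR-122 activity so hits act as miR-122 inhibitors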
Hits are given with their value; - = inactive; . = no result given; ! = a repeat was not active; [ ] = dose if it differs, or a comment.

SMILES | GSIS activator | rRNA inh HTS | Env fusion inh | Cneo AK release | F508del corr | miR-122 sensor
Cc1ccc(NC(=O)COC(=O)c2nn(-c3ccc(Cl)cc3)cc2O)cc1 | - | - | - | - | - | -
CCCN1[C@H](C(=O)OC)[C@@H](CO)[C@@H]2Cn3c(ccc(C4=CCCCC4)c3=O)[C@@H]21 | - | - | . | - | - | -
Cc1ccc(C)c(NC(=O)c2ccc3ccccc3n2)c1 | - | . | . | - | . | -
CC(=O)c1ccc(NC(=O)Nc2ccc(S(=O)(=O)N3CCCC3)cc2)cc1 | - | -27.6 | - | - | - | .
N#C/C(=N\Nc1ccc(Cl)cc1)C(=O)c1ccccc1 | . | . | 78.5 | - | . | -
Cc1ccc(S(=O)(=O)N(C)C[C@@H]2Oc3ncc(-c4ccncc4)cc3C(=O)N([C@H](C)CO)C[C@H]2C)cc1 | - | - | . | . | - | .
C/C=C/c1ccc([C@@H]2[C@@H](CNC(=O)C3CCC3)N(C(=O)NCCC)[C@H]2CO)cc1 | - | - | . | 103 | - | -
Cn1c(=O)[nH]c2cc3ccccc3cc21 | . | . | 70.1 | - | . | -
COc1ccc2c(c1)/C(=C/c1cc(OC)c(OC)c(OC)c1)C(=O)N2 | - | - | - | . | 13 | -
COc1ccc(/C=C2\SC(=O)N(CCCC(=O)Nc3ccc(C(=O)O)cc3)C2=O)cc1 | . | - | 88.8 | - | - | -
CCOC(=O)C1=C(C)NC2=C(C(=O)CCC2)C1c1cc(OC)ccc1OC (centres undefined) | - | - | . | - | - | -
Cc1ccc(S(=O)(=O)N2[C@H](C(C)C)[C@H]3[C@H]4C(=O)N(c5ccccc5)C(=O)[C@H]4CC(=O)[C@H]3[C@@H]2c2ccccc2)cc1 | - | - | 59 | - | - | -
C[C@@H]1CC=CC[C@@H](c2cccc(Cl)c2)NC(=O)[C@H](C)N(C)C(=O)c2ccccc2O1 (mixture of isomers) | - | - | . | . | . | .
COc1ccc(NC(=O)Nc2ccc3c(c2)CC(=O)N([C@@H](C)CO)C[C@H](C)[C@@H](CN(C)S(=O)(=O)c2ccccc2)O3)cc1 | - | - | - | . | - | -
COc1ccccc1-c1cnc2c(c1)C(=O)N([C@H](C)CO)C[C@H](C)[C@@H](CN(C)Cc1ccc(C(=O)O)cc1)O2 | - | - | - | - | - | -
O=C(OCc1c(-c2ccccc2)ncc2ccccc12)c1ccc(Br)cc1 | - | - | - | - | - | -
Cc1ccc2c(c1)-c1c(ssc1=S)C(C)(C)N2C(=O)c1ccco1 | . | . | 57 | - | . | -
COc1ccc2c3c(n(C)c2c1)[C@H](CO)N(Cc1ccc(Cl)cc1)CC31CN(C(=O)NC(C)C)C1 | - | - | . | . | . | .
Cc1ccc(-c2nnc(N3CCN(C(=O)CN4C(=O)c5ccccc5C4=O)CC3)c3ccccc23)cc1 | 53 | . | - | - | . | -
COc1ccc2c(C)nc(Nc3nc(C)c(C)c(=O)[nH]3)nc2c1 | . | . | 66 | - | . | -
C[C@@H]1CN([C@H](C)CO)C(=O)c2cc(NC(=O)c3ccccc3)ccc2O[C@@H](C)CCCCO[C@H]1CN(C)Cc1ccc(C(F)(F)F)cc1 | - | - | 69[16.7 µM] | - | - | -
Cc1ccc(C2=NN3C(C(=O)c4ccccc4)Oc4ccccc4C3C2)cc1 (centres undefined) | - | . | - | - | . | 114
CCc1ccc(/C=C2\SC(=S)N(CCCC(=O)NCCCN3CCOCC3)C2=O)cc1 | 40.6 | -27.0 | - | - | - | -
O=C(Nc1ccccc1F)N1[C@@H](CO)[C@@H]2c3ccccc3NC[C@@H]21 | - | - | . | - | - | -
C/C=C1\COC(C(=O)NCc2cccc(OC)c2OC)(C(F)(F)F)C=C1C=C1CCCCC1 (centres undefined) | 72.7 | - | 70.7 | - | - | -
SMILES | GSIS activator | rRNA inh HTS | Env fusion inh | Cneo AK release | F508del corr | miR-122 sensor
COc1ccccc1-c1ccc2c(c1)O[C@H](CN(C)CC1CC1)[C@H](C)CN([C@H](C)CO)S2(=O)=O | - | - | - | . | - | -
CCOC(=O)[C@]12CCCC=C1N(Cc1cccc3ccccc13)C(=O)[C@H](CC(=O)NCc1cccc(C(F)(F)F)c1)C2 | . | . | - | . | 11 | .
C[C@@H]1CN([C@@H](C)CO)C(=O)c2cc(NS(=O)(=O)c3cn(C)cn3)ccc2O[C@@H]1CN(C)Cc1ccc(C(=O)O)cc1 | - | - | . | - | - | -
C[C@H](CO)N1C[C@H](C)[C@@H](CN(C)C)Oc2ccc(NS(C)(=O)=O)cc2C1=O | - | - | . | - | - | -
CC(C)C#Cc1cnc2c(c1)C(=O)N([C@@H](C)CO)C[C@H](C)[C@H](CN(C)Cc1cncnc1)O2 | - | - | . | - | - | -
O=C(CN(CCc1ccccc1)C(=O)c1csnn1)NC1CCCC1 | - | - | - | - | - | -
CC(=O)c1cccc(NC(=O)Nc2ccc(C(=O)N3CCOCC3)cc2)c1 | - | . | 63.1 | - | . | -
O=C1CC(C(=O)N2CCCc3ccccc32)CN1c1ccc(F)cc1 (centres undefined) | - | - | - | - | - | -
C/C(=N\NC(N)=O)c1ccc(-n2ccnc2)cc1 | - | -15.9 | - | - | - | -
S=C(NCCCN1CCOCC1)N1CCN(c2nc(-c3ccc(Cl)cc3)cs2)CC1 | - | - | 75 | - | - | .
Cc1ccccc1CN1C(=O)c2ccccc2Sc2ccc(C(=O)O)cc21 | - | -34 | - | - | - | .
COc1ccc(NC(=O)N(C)C[C@@H]2Oc3ncc(-c4ccc(F)cc4)cc3C(=O)N([C@H](C)CO)C[C@@H]2C)cc1 | - | - | - | - | - | -
OC[C@H]1[C@H]2c3ccccc3NC[C@H]2N1CC1CCOCC1 | - | - | . | - | - | -
CCCNC(=O)N(C)C[C@@H]1Oc2ncc(C#CC3(O)CCCC3)cc2C(=O)N([C@H](C)CO)C[C@@H]1C | - | - | - | - | - | -
O=C(C[C@@H]1C[C@H]2c3cc(NS(=O)(=O)c4ccccc4)ccc3O[C@H]2[C@H](CO)O1)N1CCCCC1 | - | - | . | - | - | -
CCOC(=O)c1ccc(NC(=O)c2cccc(C)c2[N+](=O)[O-])cc1 | - | - | - | . | - | .
CCN1[C@@H]2Cn3c(ccc(C4=CCCCC4)c3=O)[C@H]1[C@@H](C(=O)NC1Cc3ccccc3C1)[C@@H]2CO | - | - | . | . | - | .
CO[C@@H]1CN(C)C(=O)c2ccc(NS(=O)(=O)c3ccccc3)cc2OC[C@H](C)N(C(=O)NC(C)C)C[C@@H]1C | - | - | . | - | - | -
COc1ccc(S(=O)(=O)Nc2ccc3c(c2)C(=O)N([C@H](C)CO)C[C@H](C)[C@H](CN(C)C(=O)c2ccncc2)OCCCC[C@H](C)O3)cc1 | - | - | - | - | - | -

Bioassay records deposited in PubChem by Broad Institute.
